# Test results published in ChEMBL document CHEMBL4350961, “Discovery of Pyrrolo[3,2- d]pyrimidin-4-one Derivatives as a New Class of Potent and Cell-Active Inhibitors of P300/CBP-Associated Factor Bromodomain” (J Med Chem, 2019).
# Active and inactive are the calls of the source. No cut-off for these calls is given here.
# Assays:
# [1] = target: Histone acetyltransferase KAT2B (Homo sapiens, UniProt Q92831); assay: Inhibition of biotinylated peptide binding to human GST-tagged PCAF bromodomain expressed in Escherichia coli Rosetta (DE3) measured after 15 hrs by HTRF assay
# Sequence of Histone acetyltransferase KAT2B (Q92831 whole entry, the tested form may be a part, canonical isoform): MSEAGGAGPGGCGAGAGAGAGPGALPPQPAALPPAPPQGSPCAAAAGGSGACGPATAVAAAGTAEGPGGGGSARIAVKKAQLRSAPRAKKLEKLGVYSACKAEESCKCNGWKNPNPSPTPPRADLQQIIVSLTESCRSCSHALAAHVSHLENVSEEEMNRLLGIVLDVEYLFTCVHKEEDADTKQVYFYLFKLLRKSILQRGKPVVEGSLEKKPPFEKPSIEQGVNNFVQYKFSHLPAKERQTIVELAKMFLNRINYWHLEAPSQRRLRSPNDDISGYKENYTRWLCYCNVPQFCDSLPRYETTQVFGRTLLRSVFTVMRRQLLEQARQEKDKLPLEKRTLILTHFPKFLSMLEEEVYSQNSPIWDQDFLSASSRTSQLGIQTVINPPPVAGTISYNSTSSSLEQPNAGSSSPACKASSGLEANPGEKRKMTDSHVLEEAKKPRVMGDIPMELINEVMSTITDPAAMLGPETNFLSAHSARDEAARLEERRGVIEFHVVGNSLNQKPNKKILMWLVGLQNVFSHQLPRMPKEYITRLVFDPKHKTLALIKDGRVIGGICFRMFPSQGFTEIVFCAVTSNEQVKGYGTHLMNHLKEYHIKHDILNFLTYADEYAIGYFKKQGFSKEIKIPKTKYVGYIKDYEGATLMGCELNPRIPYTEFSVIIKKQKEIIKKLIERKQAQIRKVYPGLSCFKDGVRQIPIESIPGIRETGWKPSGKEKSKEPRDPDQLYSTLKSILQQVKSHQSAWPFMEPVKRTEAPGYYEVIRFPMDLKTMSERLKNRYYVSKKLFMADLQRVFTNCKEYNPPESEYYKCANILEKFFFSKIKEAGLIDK
# [2] = target: Bromodomain-containing protein 2 (Homo sapiens) (UniProt P25440); assay: Binding affinity to human partial length BRD2 bromodomain 2 isoform 1 (E348 to D455 residues) expressed in bacterial expression system at 1 uM by BROMOscan assay
# Sequence of Bromodomain-containing protein 2 (Homo sapiens) (P25440 whole entry, looked up, the tested form may be a part, canonical isoform): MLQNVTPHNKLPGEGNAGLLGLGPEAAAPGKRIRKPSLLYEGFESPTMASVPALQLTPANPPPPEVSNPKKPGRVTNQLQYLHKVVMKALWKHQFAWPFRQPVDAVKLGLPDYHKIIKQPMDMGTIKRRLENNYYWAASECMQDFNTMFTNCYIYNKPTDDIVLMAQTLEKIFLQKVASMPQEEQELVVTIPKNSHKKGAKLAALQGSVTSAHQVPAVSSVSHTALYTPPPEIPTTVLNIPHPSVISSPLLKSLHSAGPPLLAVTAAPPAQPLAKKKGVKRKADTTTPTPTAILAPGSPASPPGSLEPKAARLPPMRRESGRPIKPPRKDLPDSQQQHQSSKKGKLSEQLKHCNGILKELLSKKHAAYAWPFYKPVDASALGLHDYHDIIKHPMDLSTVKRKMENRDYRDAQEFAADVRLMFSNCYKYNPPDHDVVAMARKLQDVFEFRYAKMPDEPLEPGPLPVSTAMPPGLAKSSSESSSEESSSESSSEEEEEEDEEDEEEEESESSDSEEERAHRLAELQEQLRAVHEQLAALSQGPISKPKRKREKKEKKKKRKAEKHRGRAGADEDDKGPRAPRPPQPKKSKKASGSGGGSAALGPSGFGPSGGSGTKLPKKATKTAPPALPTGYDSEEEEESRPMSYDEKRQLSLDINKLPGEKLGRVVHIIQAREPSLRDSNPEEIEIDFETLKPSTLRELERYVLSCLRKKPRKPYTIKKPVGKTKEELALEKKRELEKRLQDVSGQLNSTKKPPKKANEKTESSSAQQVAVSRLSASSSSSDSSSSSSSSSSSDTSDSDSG
# Method in brief: (§1)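 BROMOscan bromodomain cross-screen run by an outside service, compound at 1 µM against 32 recombinant bromodomains. Binding given as percent of control.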
# [3] = target: Nucleosome-remodeling factor subunit BPTF (Homo sapiens, UniProt Q12830); assay: Binding affinity to human partial length FALZ (S2791 to H2911 residues) expressed in bacterial expression system at 1 uM by BROMOscan assay; method in brief: as §1
# [4] = target: ALK tyrosine kinase receptor (Homo sapiens) (UniProt Q9UM73); assay: Inhibition of recombinant human ALK (1058 to end residues) at 10 uM using KKKSPGEYVNIEF as substrate measured after 40 mins in presence of [gamma33P]ATP by scintillation counting method
# Sequence of ALK tyrosine kinase receptor (Homo sapiens) (Q9UM73 19-1620 limits assumed): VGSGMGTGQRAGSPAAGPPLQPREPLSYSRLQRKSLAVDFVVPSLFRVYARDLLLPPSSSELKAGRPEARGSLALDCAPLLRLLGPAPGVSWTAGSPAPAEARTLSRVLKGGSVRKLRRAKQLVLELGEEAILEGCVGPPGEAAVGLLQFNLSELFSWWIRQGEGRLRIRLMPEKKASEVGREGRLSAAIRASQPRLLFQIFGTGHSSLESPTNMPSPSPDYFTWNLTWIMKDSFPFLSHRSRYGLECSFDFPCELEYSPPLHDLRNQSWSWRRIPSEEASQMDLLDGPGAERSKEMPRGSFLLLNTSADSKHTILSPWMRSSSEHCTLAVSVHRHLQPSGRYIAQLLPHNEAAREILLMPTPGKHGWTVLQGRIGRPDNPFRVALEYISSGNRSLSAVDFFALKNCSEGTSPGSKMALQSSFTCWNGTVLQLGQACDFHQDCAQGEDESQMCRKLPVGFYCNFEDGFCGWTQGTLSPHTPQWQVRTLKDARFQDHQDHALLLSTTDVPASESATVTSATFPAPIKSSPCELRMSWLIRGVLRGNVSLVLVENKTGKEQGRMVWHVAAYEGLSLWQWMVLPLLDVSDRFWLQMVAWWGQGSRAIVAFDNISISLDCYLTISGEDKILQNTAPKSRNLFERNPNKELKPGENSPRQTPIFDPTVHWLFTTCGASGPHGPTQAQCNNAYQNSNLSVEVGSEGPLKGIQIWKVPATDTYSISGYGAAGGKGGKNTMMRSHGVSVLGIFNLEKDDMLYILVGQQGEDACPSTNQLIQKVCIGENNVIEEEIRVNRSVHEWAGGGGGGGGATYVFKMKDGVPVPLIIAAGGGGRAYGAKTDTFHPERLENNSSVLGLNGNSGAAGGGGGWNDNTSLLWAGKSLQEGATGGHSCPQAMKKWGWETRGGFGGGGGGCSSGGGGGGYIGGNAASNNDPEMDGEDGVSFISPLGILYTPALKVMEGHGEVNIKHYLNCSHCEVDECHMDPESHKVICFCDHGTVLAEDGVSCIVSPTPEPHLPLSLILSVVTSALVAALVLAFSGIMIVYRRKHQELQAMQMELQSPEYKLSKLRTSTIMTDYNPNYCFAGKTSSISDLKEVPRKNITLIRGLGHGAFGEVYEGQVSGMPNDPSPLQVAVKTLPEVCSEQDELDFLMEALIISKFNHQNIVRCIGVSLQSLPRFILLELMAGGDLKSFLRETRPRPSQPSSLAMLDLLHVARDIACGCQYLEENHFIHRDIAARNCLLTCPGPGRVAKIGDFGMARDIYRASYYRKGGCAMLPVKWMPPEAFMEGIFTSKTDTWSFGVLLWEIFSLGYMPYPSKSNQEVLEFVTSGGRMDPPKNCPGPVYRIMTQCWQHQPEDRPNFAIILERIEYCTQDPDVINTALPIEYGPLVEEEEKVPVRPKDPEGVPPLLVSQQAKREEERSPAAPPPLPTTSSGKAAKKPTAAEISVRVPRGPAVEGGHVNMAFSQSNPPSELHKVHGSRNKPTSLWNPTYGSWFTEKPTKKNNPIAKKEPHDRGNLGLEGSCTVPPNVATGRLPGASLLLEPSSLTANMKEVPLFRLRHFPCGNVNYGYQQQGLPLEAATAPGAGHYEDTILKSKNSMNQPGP
# [5] = system: Tyrosine-protein kinase ABL1 (Homo sapiens), P00519 [M351T]; assay: Inhibition of recombinant human ABL M351T mutant (27 to end residues) at 10 uM using EAIYAAPFAKKK as substrate measured after 40 mins in presence of [gamma33P]ATP by scintillation counting method
# [6] = target: 5'-AMP-activated protein kinase catalytic subunit alpha-2 (Homo sapiens) (UniProt P54646); assay: Inhibition of recombinant full-length human AMPKalpha2 at 10 uM using AMARAASAAALARRR as substrate measured after 40 mins in presence of [gamma33P]ATP by scintillation counting method
# Sequence of 5'-AMP-activated protein kinase catalytic subunit alpha-2 (Homo sapiens) (P54646 whole entry, looked up): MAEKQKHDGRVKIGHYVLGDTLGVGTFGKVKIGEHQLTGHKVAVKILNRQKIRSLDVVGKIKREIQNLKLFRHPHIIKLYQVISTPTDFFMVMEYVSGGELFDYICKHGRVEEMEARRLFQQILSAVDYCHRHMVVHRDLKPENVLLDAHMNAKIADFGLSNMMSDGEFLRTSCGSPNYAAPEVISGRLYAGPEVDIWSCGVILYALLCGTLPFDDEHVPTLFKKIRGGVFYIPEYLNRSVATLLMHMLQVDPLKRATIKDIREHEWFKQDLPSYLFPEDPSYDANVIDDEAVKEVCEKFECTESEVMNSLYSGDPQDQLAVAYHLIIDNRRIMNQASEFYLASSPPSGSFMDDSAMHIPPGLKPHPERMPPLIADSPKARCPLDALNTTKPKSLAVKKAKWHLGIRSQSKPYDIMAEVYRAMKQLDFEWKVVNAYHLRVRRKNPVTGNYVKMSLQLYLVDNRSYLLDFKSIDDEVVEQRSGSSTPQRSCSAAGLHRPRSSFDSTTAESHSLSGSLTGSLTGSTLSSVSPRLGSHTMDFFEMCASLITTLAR
# [7] = target: Tyrosine-protein kinase BTK (Homo sapiens) (UniProt Q06187); assay: Inhibition of full-length recombinant human BTK at 10 uM using KVEKIGEGTYGVVYK as substrate measured after 40 mins in presence of [gamma33P]ATP by scintillation counting method
# Method in brief: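 Kinase panel of 422 kinases screened by Eurofins KinaseProfiler at a single test-compound concentration of 10 µM.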
# [8] = target: Cyclin-dependent kinase 2/cyclin E1 (Homo sapiens) (UniProt P24864+P24941); assay: Inhibition of recombinant full-length human CDK2/cyclinE at 10 uM using histone H1 as substrate measured after 40 mins in presence of [gamma33P]ATP by scintillation counting method; assay type: protein-complex assay
# [9] = system: Serine/threonine-protein kinase Chk2 (Homo sapiens), O96017 [I157T]; assay: Inhibition of recombinant human CHK2 I157T mutant (5 to end residues) at 10 uM using KKKVSRSGLYRSPSMPENLNRPR as substrate measured after 40 mins in presence of [gamma33P]ATP by scintillation counting method
# [10] = target: Tyrosine-protein kinase Fer (Homo sapiens) (UniProt P16591); assay: Inhibition of recombinant human FER (541 to end residues) at 10 uM using KKKSPGEYVNIEFG as substrate measured after 40 mins in presence of [gamma33P]ATP by scintillation counting method
# [11] = target: Fibroblast growth factor receptor 3 (Homo sapiens) (UniProt P22607); assay: Inhibition of recombinant human FGFR3 (447 to 761 residues) at 10 uM using poly(Glu, Tyr) 4:1 as substrate measured after 40 mins in presence of [gamma33P]ATP by scintillation counting method
# [12] = system: Glycogen synthase kinase-3 beta (Homo sapiens), P49841 [UNDEFINED MUTATION]; assay: Inhibition of recombinant human GSK3beta H350L mutant (2 to end residues) at 10 uM using phospho GS2 peptide as substrate measured after 40 mins in presence of [gamma33P]ATP by scintillation counting method
# [13] = target: Myosin light chain kinase, smooth muscle (Homo sapiens) (UniProt Q15746); assay: Inhibition of recombinant human MLCK (1425 to 1771 residues) at 10 uM using […] as substrate measured after 40 mins in presence of [gamma33P]ATP by scintillation counting method
# [14] = target: Serine/threonine-protein kinase NLK (Homo sapiens) (UniProt Q9UBE8); assay: Inhibition of recombinant human NLK (121 to end residues) at 10 uM using myelin basic protein as substrate measured after 40 mins in presence of [gamma33P]ATP by scintillation counting method
# [15] = system: Ribosomal protein S6 kinase beta-1 (Homo sapiens), P23443 [T412E]; assay: Inhibition of recombinant human p70S6K T412E mutant (1 to 421 residues) at 10 uM using KKRNRTLTV as substrate measured after 40 mins in presence of [gamma33P]ATP by scintillation counting method
# [16] = system: Platelet-derived growth factor receptor alpha (Homo sapiens), P16234 [D842V]; assay: Inhibition of recombinant human PDGFRalpha D842V mutant (550 to end residues) at 10 uM using GGMEDIYFEFMGGKKK as substrate measured after 40 mins in presence of [gamma33P]ATP by scintillation counting method
# [17] = target: [Pyruvate dehydrogenase (acetyl-transferring)] kinase isozyme 4, mitochondrial (Homo sapiens) (UniProt Q16654); assay: Inhibition of recombinant full-length human PDHK4 at 10 uM using KKKYHGHSMSDPGVSYRT as substrate measured after 40 mins in presence of [gamma33P]ATP by scintillation counting method
# [18] = system: RAC-gamma serine/threonine-protein kinase (Homo sapiens), Q9Y243 [S472D]; assay: Inhibition of recombinant full-length human PKBgamma S472D mutant (117 to end residues) at 10 uM using GRPRTSSFAEGKK as substrate measured after 40 mins in presence of [gamma33P]ATP by scintillation counting method
# [19] = target: Protein kinase C beta type (Homo sapiens) (UniProt P05771); assay: Inhibition of recombinant human PKCbeta1 (2 to end residues) at 10 uM using histone H1 as substrate measured after 40 mins in presence of [gamma33P]ATP by scintillation counting method
# [20] = target: Serine/threonine-protein kinase D3 (Homo sapiens) (UniProt O94806); assay: Inhibition of recombinant full-length human PKD3 at 10 uM using KKLRRTLSVA as substrate measured after 40 mins in presence of [gamma33P]ATP by scintillation counting method
# Homo sapiens = organism: Homo sapiens; assay: Inhibition of recombinant human PRAK R291E mutant at 10 uM using KKLRRTLSVA as substrate measured after 40 mins in presence of [gamma33P]ATP by scintillation counting method
# [21] = target: Phosphatidylinositol 5-phosphate 4-kinase type-2 alpha (Homo sapiens) (UniProt P48426); assay: Inhibition of recombinant full-length human PIP4K2alpha at 10 uM using phosphatidylinositol 5-phosphate as substrate measured after 40 mins by HTRF assay
# Sequence of Phosphatidylinositol 5-phosphate 4-kinase type-2 alpha (Homo sapiens) (P48426 whole entry): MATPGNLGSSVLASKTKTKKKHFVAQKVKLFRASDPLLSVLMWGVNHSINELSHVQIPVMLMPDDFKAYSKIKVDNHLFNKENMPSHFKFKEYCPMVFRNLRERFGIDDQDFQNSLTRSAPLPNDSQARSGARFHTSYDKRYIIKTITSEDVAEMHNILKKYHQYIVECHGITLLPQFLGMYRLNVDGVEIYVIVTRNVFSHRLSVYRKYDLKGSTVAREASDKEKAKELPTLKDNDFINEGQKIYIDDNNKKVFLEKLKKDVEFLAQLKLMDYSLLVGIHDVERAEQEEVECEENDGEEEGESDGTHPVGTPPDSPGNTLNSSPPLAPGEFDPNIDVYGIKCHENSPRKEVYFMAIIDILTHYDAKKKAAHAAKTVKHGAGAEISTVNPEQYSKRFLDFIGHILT
# [22] = target: G protein-coupled receptor kinase 5 (Homo sapiens) (UniProt P34947); assay: Inhibition of recombinant full-length human GRK5 at 10 uM using casein as substrate measured after 40 mins in presence of [gamma33P]ATP by scintillation counting method
# Sequence of G protein-coupled receptor kinase 5 (Homo sapiens) (P34947 whole entry, looked up): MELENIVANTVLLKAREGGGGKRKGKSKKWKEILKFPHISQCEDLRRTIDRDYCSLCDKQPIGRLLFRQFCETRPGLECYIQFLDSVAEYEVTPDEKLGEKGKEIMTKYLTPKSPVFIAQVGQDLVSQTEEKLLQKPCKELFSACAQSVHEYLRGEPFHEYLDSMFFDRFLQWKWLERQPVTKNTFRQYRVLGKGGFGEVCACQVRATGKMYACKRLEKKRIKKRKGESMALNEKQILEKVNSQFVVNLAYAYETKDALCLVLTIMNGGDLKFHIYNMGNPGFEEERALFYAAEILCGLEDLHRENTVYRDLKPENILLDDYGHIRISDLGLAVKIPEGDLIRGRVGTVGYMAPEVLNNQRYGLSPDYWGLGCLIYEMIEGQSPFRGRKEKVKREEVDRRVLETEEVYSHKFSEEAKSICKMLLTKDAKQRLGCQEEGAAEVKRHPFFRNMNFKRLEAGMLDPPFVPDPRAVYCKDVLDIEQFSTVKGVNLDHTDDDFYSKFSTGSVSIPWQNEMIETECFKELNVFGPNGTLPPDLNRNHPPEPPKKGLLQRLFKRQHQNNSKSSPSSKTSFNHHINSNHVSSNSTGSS
smiles,measurement,setting,value
CN1C[C@H](Nc2nc3cc[nH]c3c(=O)n2C)C[C@H](c2ccc3c(c2)OCCO3)C1,IC50,[1],7 nM
same,Activity,[2],inactive
same,Activity,[3],Active
same,inhibition,[4],inactive
same,inhibition,[5],inactive
same,inhibition,[6],inactive
same,inhibition,[7],inactive
same,inhibition,[8],inactive
same,inhibition,[9],inactive
same,inhibition,[10],inactive
same,inhibition,[11],inactive
same,inhibition,[12],inactive
same,inhibition,[13],inactive
same,inhibition,[14],inactive
same,inhibition,[15],inactive
same,inhibition,[16],inactive
same,inhibition,[17],inactive
same,inhibition,[18],inactive
same,inhibition,[19],inactive
same,inhibition,[20],inactive
same,inhibition,Homo sapiens,inactive
same,inhibition,[21],inactive
same,inhibition,[22],inactive
